This note sets out measurements from ChEMBL document CHEMBL4428100, “Versatile Picklocks To Access All Opioid Receptors: Tuning the Selectivity and Functional Profile of the Cyclotetrapeptide c[Phe-d-Pro-Phe-Trp] (CJ-15,208)” (J Med Chem, 2016).

Data set [1] addresses T1, Kappa-type opioid receptor (Homo sapiens, UniProt P41145). The experiment in a line: Displacement of [3H]U69,593 from human KOR expressed in HEK293 cell membranes incubated for 90 mins by liquid scintillation counting. The procedure, abridged:
(§1)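 Compound (10^-12 to 10^-4 M) incubated 90 min at 25°C in 100 mM Tris-HCl with 0.3% BSA. Cold ligands define nonspecific binding. Filters presoaked in 0.3% polyethylenimine; liquid scintillation counting. Ki from IC50 by Cheng-Prusoff; triplicate.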
On the technique in general: Displacement assays read how much labelled ligand stays bound in the presence of the test substance.

The target of data set [2] is T2, Mu-type opioid receptor (Homo sapiens, UniProt P35372). The experiment in a line: Displacement of [3H]DAMGO from human MOR expressed in HEK293 cell membranes incubated for 90 mins by liquid scintillation counting. The procedure, abridged:
as §1

Data set [3] has as its target T3, Delta-type opioid receptor (Homo sapiens, UniProt P41143). In words: Displacement of [3H]diprenorphine from human DOR expressed in HEK293 cell membranes incubated for 90 mins by liquid scintillation counting.
In data set [4] the target is T2, Mu-type opioid receptor. In words: Agonist activity at human MOR expressed in HEK293 cells assessed as inhibition of forskolin-induced cAMP accumulation at 10^-12 to 10^-4 M by EIA method. In kind it is functional, cell-based. In a few lines:
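Whole HEK-293 cells stably expressing hMOR, in serum-free medium with 0.5 mM IBMX, exposed 15 min at 37°C to 10 μM forskolin with or without compound (0.001 nM-100 μM). cAMP measured by EIA kit. Triplicate determinations; IC50 and Emax (% vehicle) as mean ± SE of 5-6 independent experiments.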

Data set [5] addresses T2, Mu-type opioid receptor. The data set is classed as functional, cell-based, HEK293.
Data set [6] concerns the target T2, Mu-type opioid receptor. The experiment in a line: Displacement of [3H]DAMGO from human MOR expressed in HEK293 cell membranes at […] incubated for 90 mins by liquid scintillation counting.
Data set [7] concerns the target T3, Delta-type opioid receptor. The experiment in a line: Antagonist activity at human DOR expressed in HEK293 cells assessed as reduction of DPDPE-induced inhibition of forskolin-induced cAMP accumulation by EIA method. The data set is classed as functional, cell-based. In a few lines:
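HEK-293 cells stably expressing hDOR, in serum-free medium with 0.5 mM IBMX, exposed 15 min at 37°C to 10 μM forskolin plus 10 μM DPDPE, with or without compound (0.001 nM-100 μM). cAMP by EIA kit. Triplicate determinations; IC50 as mean ± SE of 5-6 independent experiments.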
For orientation: Cyclic AMP is a second messenger, typically raised through Gs and lowered through Gi signalling.

Data set [8] deals with T2, Mu-type opioid receptor. In words: Antagonist activity at human MOR expressed in HEK293 cells assessed as reduction of DAMGO-induced inhibition of forskolin-induced cAMP accumulation by EIA method. In kind it is functional, cell-based.
The target of data set [9] is T1, Kappa-type opioid receptor. In words: Antagonist activity at human KOR expressed in HEK293 cells assessed as reduction of U50,488-induced inhibition of forskolin-induced cAMP accumulation by EIA method. In kind it is functional, cell-based.
The target of data set [10] is T2, Mu-type opioid receptor. In words: Binding affinity to MOR (unknown origin). The procedure, abridged: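 Test compounds were run at 10⁻¹²-10⁻⁴ M, incubated 90 min at 25°C in 100 mM Tris-HCl with 0.3% BSA. Nonspecific binding was defined with cold ligand. Filter-trapped radioactivity was counted by liquid scintillation, with filters presoaked in 0.3% polyethylenimine. Assays were run in triplicate. Ki was derived from IC50 by Cheng-Prusoff.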

Data set [11] is described as follows: Antagonist activity against KOR in rabbit vas deferens smooth muscles assessed as inhibition of asimadoline-induced response. The following applies: Oryctolagus cuniculus.
For data set [12], the target named is T1, Kappa-type opioid receptor. In words: Binding affinity to KOR (unknown origin). In a few lines: (§2)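 Displacement binding on membranes from HEK-293 cells stably expressing cloned human receptors; radioligand [³H]diprenorphine for DOR, [³H]U69,593 for KOR. Compounds tested at 10⁻¹²–10⁻⁴ M, incubated 90 min at 25°C in 100 mM Tris-HCl with 0.3% BSA. Nonspecific binding defined with cold ligand. Filter-bound radioactivity counted by liquid scintillation. Ki from IC50 via Cheng-Prusoff. Run in triplicate.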

For data set [13], the target named is T3, Delta-type opioid receptor. The experiment in a line: Binding affinity to DOR (unknown origin). The procedure, abridged:
as §2

Data set [14] relates to Mus musculus. In words: Antinociceptive activity in mouse model of visceral pain assessed as reduction in AcOH-induced stretching or writhing responses at 10 mg/kg, ip 5 mins before AcOH challenge and co-administered with 10 mg/kg, ip KOR antagonist norBNI 10 mins before compound dosing. In kind it is functional, organism-based.
The subject of data set [15] is Mus musculus. The experiment in a line: Antinociceptive activity in mouse model of visceral pain assessed as reduction in AcOH-induced stretching or writhing responses at 10 mg/kg, ip 5 mins before AcOH challenge and co-administered with 30 mg/kg, ip opioid antagonist NLX 15 mins before compound dosing. In kind it is functional, organism-based. (In general: In writhing tests, fewer writhes than in controls are read as antinociception.)

Data set [16] concerns Mus musculus. In words: Antinociceptive activity in mouse model of visceral pain assessed as reduction in AcOH-induced stretching or writhing responses at 10 mg/kg, ip 5 mins before AcOH challenge and co-administered with 10 mg/kg, ip DOR antagonist NTD 30 mins before compound dosing. The data set is classed as functional, organism-based.
Data set [17] relates to Mus musculus. The experiment in a line: Effect on spontaneous locomotor activity in mouse model of visceral pain at 0.5 to 10 mg/kg, ip dosed 5 mins before AcOH challenge measured within 6 hrs. The data set is classed as ADME, organism-based. The following applies: in vivo.
Data set [18] has as its system Mus musculus. In words: Effect on grooming behavior in mouse model of visceral pain at 0.5 to 10 mg/kg, ip dosed 5 mins before AcOH challenge measured within 6 hrs. The data set is classed as ADME, organism-based. The following applies: in vivo.
The subject of data set [19] is Mus musculus. The experiment in a line: Effect on circling behavior in mouse model of visceral pain at 0.5 to 10 mg/kg, ip dosed 5 mins before AcOH challenge measured within 6 hrs. The data set is classed as ADME, organism-based. The following applies: in vivo.
The nature of data set [20]: Toxicity in mouse model of visceral pain assessed as induction of straub tail at 0.5 to 10 mg/kg, ip dosed 5 mins before AcOH challenge measured within 6 hrs. The data set is classed as organism-based. The following applies: in vivo.
Data set [21] in a line: Stability in mouse serum after 3 hrs by RP-HPLC and ESI-MS analysis. In kind it is ADME, cell-free. The procedure, abridged:
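Compound incubated in mouse serum for 3 h to assess enzymatic stability.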

The subject of data set [22] is Mus musculus. The experiment in a line: Antinociceptive activity in mouse model of visceral pain assessed as reduction in AcOH-induced stretching or writhing responses dosed intraperitoneally 5 mins before AcOH challenge. The data set is classed as functional. The procedure, abridged:
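Mice given 0.6% w/v AcOH in water ip (0.1 ml/10 g). Compound (0.5-10 mg/kg) or vehicle given ip 5 min earlier. Stretching/writhing counted for 10 min after AcOH. 6-8 mice per group, mean ± SEM; ED50 derived from the dose-response; Dunnett test after ANOVA.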

pEC50, pIC50, pKi: −log10 of the molar value. Active and inactive are the calls of the source. No cut-off for these calls is given here. Non-standard residues stand in square brackets, D forms with d. Residues, ends and D or L forms follow the SMILES beside them.

T2 sequence (P35372 whole entry): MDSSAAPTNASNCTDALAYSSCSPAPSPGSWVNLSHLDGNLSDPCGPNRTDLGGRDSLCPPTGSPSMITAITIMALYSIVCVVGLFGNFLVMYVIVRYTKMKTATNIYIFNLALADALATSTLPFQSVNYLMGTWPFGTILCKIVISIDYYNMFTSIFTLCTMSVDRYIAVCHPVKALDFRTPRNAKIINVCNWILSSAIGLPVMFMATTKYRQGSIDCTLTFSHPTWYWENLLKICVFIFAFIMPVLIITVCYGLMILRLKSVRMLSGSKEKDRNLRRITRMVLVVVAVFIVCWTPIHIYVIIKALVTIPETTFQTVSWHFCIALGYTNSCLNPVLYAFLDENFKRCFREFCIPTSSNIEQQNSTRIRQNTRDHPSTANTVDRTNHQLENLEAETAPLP
T1 sequence (P41145 whole entry): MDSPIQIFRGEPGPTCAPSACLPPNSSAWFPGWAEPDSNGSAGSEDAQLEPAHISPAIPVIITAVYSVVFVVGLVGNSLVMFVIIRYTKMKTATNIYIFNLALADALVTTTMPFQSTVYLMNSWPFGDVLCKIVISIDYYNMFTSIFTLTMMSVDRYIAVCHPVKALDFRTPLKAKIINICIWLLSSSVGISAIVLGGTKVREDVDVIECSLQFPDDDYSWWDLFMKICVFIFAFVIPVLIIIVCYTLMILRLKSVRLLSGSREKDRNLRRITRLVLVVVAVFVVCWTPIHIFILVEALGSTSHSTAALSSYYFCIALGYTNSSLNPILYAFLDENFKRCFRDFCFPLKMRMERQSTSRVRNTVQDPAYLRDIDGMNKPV
T3 sequence (P41143 whole entry): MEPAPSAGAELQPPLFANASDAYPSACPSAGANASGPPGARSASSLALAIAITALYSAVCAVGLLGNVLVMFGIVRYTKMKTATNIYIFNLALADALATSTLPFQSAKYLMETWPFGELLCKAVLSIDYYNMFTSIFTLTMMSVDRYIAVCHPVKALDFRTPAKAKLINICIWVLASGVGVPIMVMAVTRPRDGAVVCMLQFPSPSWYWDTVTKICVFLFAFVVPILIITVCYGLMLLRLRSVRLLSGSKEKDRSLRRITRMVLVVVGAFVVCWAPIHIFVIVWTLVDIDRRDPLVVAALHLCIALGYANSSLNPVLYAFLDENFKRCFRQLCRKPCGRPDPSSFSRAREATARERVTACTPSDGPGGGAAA

Regarding `C[C@@H]1NC(=O)[C@H](Cc2c[nH]c3ccccc23)NC(=O)[C@@H](Cc2ccccc2)NC(=O)[C@H]2CCCN2C1=O`, the pKi in data set [1], in [2] and in data set [3] was less than 4.00 in each case.
`O=C1NCCCC(=O)N2CCC[C@@H]2C(=O)N[C@@H](Cc2ccccc2)C(=O)N[C@H]1Cc1c[nH]c2ccccc12`: in [4], the outcome was inactive. The pKi (as a rule, the negative decadic logarithm of the Ki, by convention in mol/L) is less than 4.00 in [1] and 8.51 in data set [3]. The pIC50 (as a rule, the IC50 on a negative log10 scale, so that one unit is a factor of ten) in data set [5] was 6.74. Besides, the inhibition (commonly the share of the control response that was lost under treatment) in [6] is less than 50%; in data set [7], “Dose-dependent effect”. Moreover, the inhibition entry in [8] and in data set [9] was “inactive” in each case.
Turning to `O=C1N[C@@H](Cc2ccccc2)C(=O)N2CCC[C@@H]2C(=O)N[C@@H](Cc2ccccc2)C(=O)N[C@H]1Cc1c[nH]c2ccccc12` (cyclo(FWF[dP])), the pIC50 in data set [10] was 6.59; in data set [12] it was 7.33; in data set [13], 5.59. Besides, the pKi was 7.49 in [1], 6.90 in [2] and less than 4.00 in data set [3]. Moreover, the pEC50 (commonly the EC50 on a negative log10 scale, so that one unit is a factor of ten) in [11] is 5.89.
Regarding `C[C@H]1NC(=O)[C@H](Cc2c[nH]c3ccccc23)NC(=O)[C@H](Cc2ccccc2)NC(=O)[C@H]2CCCN2C1=O`, the negative logarithm of the Ki (pKi) in data set [1], in data set [2] and in data set [3] was less than 4.00 throughout.
For the compound `Cn1cc(C[C@@H]2NC(=O)[C@H](Cc3ccccc3)NC(=O)[C@H]3CCCN3C(=O)[C@H](Cc3ccccc3)NC2=O)c2ccccc21`, the pKi in data set [1] and in data set [3] was less than 4.00 each time. The inhibition in data set [6] is less than 50%.
Turning to `O=C1CNC(=O)[C@H](Cc2ccccc2)NC(=O)[C@@H](Cc2c[nH]c3ccccc23)NC(=O)[C@H]2CCCN2C(=O)[C@H](Cc2ccc(O)cc2)N1` (cyclo(FGY[dP][dW])), the Activity in data set [12] was 1 ×10⁻⁸ M.
Take `O=C1NCCC(=O)N2CCC[C@@H]2C(=O)N[C@@H](Cc2ccccc2)C(=O)N[C@H]1Cc1c[nH]c2ccccc12`: the outcome in [14] and in data set [16] was Active. In addition, the result in data set [15] was inactive. For the same compound, the Activity entry in data set [17], in data set [18], in data set [19] and in data set [20] was “Non-Toxic” in each case. In addition, the pKi is less than 4.00 in [1], 8.39 in data set [2] and less than 4.00 in [3]. This compound gave a pIC50 in data set [5] of 8.21. In addition, the inhibition entry in data set [7], in data set [8] and in data set [9] was “inactive” throughout. The Stability result in data set [21] was “Stable”. Moreover, in data set [22], the inhibition result is “Dose-dependent effect”. Besides, in data set [22] (ip), the median effective dose (ED50) (usually the midpoint of the dose-response relation) was 0.64 mg/kg.
Consider `Cn1cc(C[C@H]2NC(=O)[C@H](Cc3ccccc3)NC(=O)[C@H]3CCCN3C(=O)[C@H](Cc3ccccc3)NC2=O)c2ccccc21`, for which the pKi in [1], in data set [2] and in [3] was less than 4.00 each time.
